Results from ChEMBL document CHEMBL1132403, “Prospective identification of biologically active structures by topomer shape similarity searching” (J Med Chem, 1999).

biological target: T1, Type-1 angiotensin II receptor B (Rattus norvegicus) (UniProt P29089); assay: Percent displacement of [125I]Sar, Ile-Angiotensin II (A II) binding to rat Angiotensin II receptor, type 1; design: concentration or dose not given beside the values
T1 sequence (whole entry): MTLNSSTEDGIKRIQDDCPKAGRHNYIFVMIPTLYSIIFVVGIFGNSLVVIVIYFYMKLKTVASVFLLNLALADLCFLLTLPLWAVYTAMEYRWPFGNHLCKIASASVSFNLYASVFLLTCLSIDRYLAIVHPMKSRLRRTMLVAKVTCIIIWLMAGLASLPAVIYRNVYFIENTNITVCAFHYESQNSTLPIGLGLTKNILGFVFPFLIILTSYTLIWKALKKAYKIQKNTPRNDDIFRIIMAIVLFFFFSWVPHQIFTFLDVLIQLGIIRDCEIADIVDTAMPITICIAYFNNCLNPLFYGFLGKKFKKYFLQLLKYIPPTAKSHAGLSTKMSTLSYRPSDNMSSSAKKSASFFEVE
In short: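 Whole-cell competition binding on rat aortic smooth muscle cells expressing rat AT1, seeded 24 h before assay. Radioligand [125I]Sar,Ile-angiotensin II at 0.2 nM in DMEM pH 7.4 with 5 mM MgCl2, 1 mM EDTA and 0.1% BSA. Incubation 2 h at 25 °C with mild shaking. Nonspecific binding defined by 10 μM angiotensin II (final). Cells washed twice with PBS, lysed in 1% Triton X/0.1% BSA, and counted on a γ counter. Assay variability at least ±20%.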

Displacement [%]	Compound
33	O=C(O)c1cccc(-c2ccc(Cn3c(C(F)(F)F)nc4ccccc43)cc2)c1
69	CC(C)c1nc2ccccc2n1Cc1ccc(-c2ccccc2-c2nn[nH]n2)cc1
37	CCCc1nccn1Cc1ccc(-c2ccccc2C(=O)O)cc1
30	CCOC(=O)c1cc2ccccc2n1Cc1cccc(-c2ccccc2CC(=O)O)c1
47	CN(C)c1cnnc2ncn(Cc3cccc(-c4ccccc4C(=O)O)c3)c12
21	O=C1COc2cccnc2N1Cc1cccc(-c2cccc(Cc3nnn[nH]3)c2)c1

Continued, molecule first:

Compound	Displacement [%]
O=C(O)c1cccc(-c2ccc(CN3C(=O)C(=O)c4c(Cl)ccc(Cl)c43)cc2)c1	31
c1ccc(-c2ccc(Cn3c(-c4cscn4)nc4ccccc43)cc2)c(Cc2nnn[nH]2)c1	35
Clc1nc2ccccc2n1Cc1ccc(-c2ccccc2Cc2nnn[nH]2)cc1	31
CSc1nc2ccccc2n1Cc1ccc(-c2ccccc2Cc2nnn[nH]2)cc1	38
